# According to ChEMBL document CHEMBL4368886, “Design, synthesis, and biological activity of novel ammonium salts containing sterically hindered phenolic fragment and phosphoryl group” (Medchemcomm, 2018):
# Calls of active or inactive are those of the source. The rule behind the calls is not given here.
# Legend:
# Aspergillus niger [1] = experiment: Antimicrobial activity against Aspergillus niger BKMF-1119 measured after 14 days by two-fold serial dilution method; type: functional, organism-based
# Bacillus cereus [2] = experiment: Bactericidal activity against Bacillus cereus ATCC 8035 measured after 4 hrs; type: functional
# How it was run: (§1)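 Microbicidal (bactericidal/fungicidal) concentration, killing of microbial cells, determined per literature procedures; tests in duplicate, repeated twice.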
# Staphylococcus aureus [3] = experiment: Bactericidal activity against Staphylococcus aureus 209p measured after 4 hrs; type: functional; how it was run: as §1
# Escherichia coli [4] = experiment: Antimicrobial activity against Escherichia coli CDC F-50 measured every 24 hrs for 5 days by two-fold serial dilution method; type: functional
# Aspergillus niger [5] = experiment: Bactericidal activity against Aspergillus niger BKMF-1119 measured after 4 hrs; type: functional, organism-based; how it was run: as §1
# [6] = system: Trichophyton mentagrophytes; experiment: Antimicrobial activity against Trichophyton mentagrophytes var. gypseum 1773 measured after 14 days by two-fold serial dilution method; type: functional
# [7] = system: Trichophyton mentagrophytes var. granulosum; experiment: Bactericidal activity against Trichophyton mentagrophytes var. granulosum 1773 measured after 4 hrs; type: functional; how it was run: as §1
# Staphylococcus aureus [8] = experiment: Antimicrobial activity against Staphylococcus aureus 209p measured every 24 hrs for 5 days by two-fold serial dilution method; type: functional
# Escherichia coli [9] = experiment: Bactericidal activity against Escherichia coli CDC F-50 measured after 4 hrs; type: functional; how it was run: as §1
# Pseudomonas aeruginosa [10] = experiment: Antimicrobial activity against Pseudomonas aeruginosa ATCC 9027 measured every 24 hrs for 5 days by two-fold serial dilution method; type: functional
# Bacillus cereus [11] = experiment: Antimicrobial activity against Bacillus cereus ATCC 8035 measured every 24 hrs for 5 days by two-fold serial dilution method; type: functional
# Pseudomonas aeruginosa [12] = experiment: Bactericidal activity against Pseudomonas aeruginosa ATCC 9027 measured after 4 hrs; type: functional; how it was run: as §1
# Candida albicans [13] = experiment: Antimicrobial activity against Candida albicans 855-653 measured after 14 days by two-fold serial dilution method; type: functional
# Candida albicans [14] = experiment: Bactericidal activity against Candida albicans 855-653 measured after 4 hrs; type: functional; how it was run: as §1
SMILES,MIC (Aspergillus niger [1]),MIC (Bacillus cereus [2]),MIC (Staphylococcus aureus [3]),MIC (Escherichia coli [4]),MIC (Aspergillus niger [5]),MIC [6],MIC [7],MIC (Staphylococcus aureus [8]),MIC (Escherichia coli [9]),MIC (Pseudomonas aeruginosa [10]),MIC (Bacillus cereus [11]),MIC (Pseudomonas aeruginosa [12]),"MIC (Candida albicans [13]; 855-653, 336 h) [µM]","MIC (Candida albicans [14]; 855-653, 4 h) [µM]","MIC (Bacillus cereus [2]; ATCC 8035, 4 h) [µM]",MIC (Candida albicans [14]),"MIC (Escherichia coli [9]; CDC F-50, 4 h) [µM]","MIC (Pseudomonas aeruginosa [12]; ATCC 9027, 4 h) [µM]",MIC (Candida albicans [13])
CC[N+](C)(C)CCCNC(=O)CCc1cc(C(C)(C)C)c(O)c(C(C)(C)C)c1,inactive,inactive,inactive,inactive,inactive,inactive,inactive,inactive,inactive,inactive,inactive,inactive,265,265,,,,,
CC[N+](C)(C)CCCNC(c1cc(C(C)(C)C)c(O)c(C(C)(C)C)c1)P(=O)(OC(C)C)OC(C)C (stereo not drawn),inactive,,105 µM,inactive,inactive,inactive,inactive,105 µM,inactive,inactive,105 µM,inactive,422,422,421,,,,
CC[N+](C)(C)CCNC(c1cc(C(C)(C)C)c(O)c(C(C)(C)C)c1)P(=O)(OC(C)C)OC(C)C (stereo not drawn),inactive,,108 µM,inactive,inactive,inactive,inactive,108 µM,inactive,inactive,216 µM,inactive,432,,216,inactive,,,
CCOP(=O)(OCC)C(NCC[N+](C)(C)Cc1ccccc1)c1cc(C(C)(C)C)c(O)c(C(C)(C)C)c1 (stereo not drawn),inactive,,407 µM,inactive,inactive,inactive,inactive,51 µM,inactive,inactive,6.4 µM,inactive,177,177,102,,,,
CCCCCCCC[N+](C)(C)CCCNC(=O)CCc1cc(C(C)(C)C)c(O)c(C(C)(C)C)c1,inactive,,28 µM,inactive,inactive,inactive,inactive,28 µM,inactive,inactive,28.1 µM,inactive,28,56.3,28.1,,,,
CCn1cc(C(=O)O)c(=O)c2cc(F)c(N3CCNCC3)cc21 [NORFLOXACIN],,,7.5 µM,4.7 µM,,,,7.5 µM,,9.4 µM,25 µM,,,,50,,4.7,48.8,
CC(C)OP(=O)(OC(C)C)C(NCC[N+](C)(C)Cc1ccccc1)c1cc(C(C)(C)C)c(O)c(C(C)(C)C)c1 (stereo not drawn),inactive,,97.3 µM,inactive,inactive,inactive,inactive,24.3 µM,inactive,inactive,48.8 µM,inactive,195,,48.8,inactive,,,
O=C(N[C@H](CO)[C@H](O)c1ccc([N+](=O)[O-])cc1)C(Cl)Cl [CHLORAMPHENICOL],,,,386 µM,,,,193 µM,,,193 µM,,,,,,,,
CCOP(=O)(OCC)C(NCCC[N+](C)(C)Cc1ccccc1)c1cc(C(C)(C)C)c(O)c(C(C)(C)C)c1 (stereo not drawn),inactive,,199 µM,inactive,inactive,inactive,inactive,99.5 µM,inactive,inactive,24.8 µM,inactive,199,199,24.8,,,,
CCCCCCCCCCCCCCCC[N+](C)(C)CCNC(=O)CCc1cc(C(C)(C)C)c(O)c(C(C)(C)C)c1,inactive,inactive,inactive,inactive,inactive,inactive,inactive,95.7 µM,inactive,inactive,383 µM,inactive,383,383,,,,,
CCCCCCCCCCCCCCCC[N+](C)(C)CCCNC(=O)CCc1cc(C(C)(C)C)c(O)c(C(C)(C)C)c1,inactive,,inactive,inactive,inactive,inactive,inactive,47 µM,inactive,inactive,375 µM,inactive,187,375,375,,,,
CCCCCCCC[N+](C)(C)CCNC(=O)CCc1cc(C(C)(C)C)c(O)c(C(C)(C)C)c1,inactive,,29 µM,inactive,inactive,inactive,inactive,29 µM,inactive,inactive,58 µM,inactive,29,29,58,,,,
CC(C)OP(=O)(OC(C)C)C(NCCC[N+](C)(C)Cc1ccccc1)c1cc(C(C)(C)C)c(O)c(C(C)(C)C)c1 (stereo not drawn),inactive,,95.3 µM,inactive,inactive,inactive,inactive,95.3 µM,inactive,inactive,95.3 µM,inactive,,,95.3,inactive,,,inactive
CCCCCCCCCCCC[N+](C)(C)CCNC(=O)CCc1cc(C(C)(C)C)c(O)c(C(C)(C)C)c1,inactive,,52.4 µM,inactive,inactive,inactive,inactive,52.4 µM,inactive,inactive,419 µM,inactive,419,419,419,,,,
CCOP(=O)(OCC)C(NCC[N+](C)(C)CC)c1cc(C(C)(C)C)c(O)c(C(C)(C)C)c1 (stereo not drawn),inactive,,56.8 µM,inactive,inactive,inactive,inactive,56.8 µM,inactive,inactive,56.8 µM,inactive,,,56.8,inactive,,,inactive
CCCCCCCCCC[N+](C)(C)CCNC(=O)CCc1cc(C(C)(C)C)c(O)c(C(C)(C)C)c1,inactive,,1.6 µM,27.4 µM,inactive,inactive,inactive,1.6 µM,,27.4 µM,6.8 µM,,3.3,6.9,55,,55,55,
CCCCCCCCCCCC[N+](C)(C)CCCNC(=O)CCc1cc(C(C)(C)C)c(O)c(C(C)(C)C)c1,inactive,,102 µM,inactive,inactive,inactive,inactive,102 µM,inactive,inactive,206 µM,inactive,,,206,inactive,,,inactive
CC[N+](C)(C)CCNC(=O)CCc1cc(C(C)(C)C)c(O)c(C(C)(C)C)c1,inactive,inactive,inactive,inactive,inactive,inactive,inactive,inactive,inactive,inactive,inactive,inactive,68.5,,,inactive,,,
CCCCCCCCCCCC[N+](C)(C)CCNC(c1cc(C(C)(C)C)c(O)c(C(C)(C)C)c1)P(=O)(OCC)OCC (stereo not drawn),inactive,,45.2 µM,inactive,inactive,inactive,inactive,45.2 µM,inactive,inactive,361 µM,inactive,45.2,45.2,361,,,,
CCCCCCCCCC[N+](C)(C)CCCNC(=O)CCc1cc(C(C)(C)C)c(O)c(C(C)(C)C)c1,inactive,,3.3 µM,26.8 µM,inactive,inactive,inactive,1.5 µM,,26.8 µM,6.7 µM,,0.9,0.9,107,,53.6,26.8,
